In ChEMBL document CHEMBL1275293, “Aqua mediated synthesis of 2-amino-6-benzothiazol-2-ylsulfanyl-chromenes and its in vitro study, explanation of the structure-activity relationships (SARs) as antibacterial agent” (2010) one finds MIC data, which are given here for 20 compounds.

Each structure is given as a SMILES string. Values after ≈ are worked out from the molar mass of the structure shown.

What all share (assay type): functional
The test system of one assay is Staphylococcus aureus. In words: Antimicrobial activity against Staphylococcus aureus by broth microdilution method. Summed up:
(§1)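 Broth microdilution MIC following the NCCLS standard protocol, run in 96-well plates with 0.2 ml Mueller Hinton broth per well. Compounds were serially doubled from 0.5 to […] μg/ml, with ampicillin as reference. Inoculum was set to McFarland 0.5 turbidity, then diluted to about 5 × 10^5 cfu/ml per well. Plates included broth+inoculum and broth-only controls and were incubated overnight at 37 °C.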
(In general: Dilution methods test growth across graded concentrations, often in twofold steps.)

The subject of assay [1] is Staphylococcus epidermidis. In words: Antimicrobial activity against Staphylococcus epidermidis by broth microdilution method. Summed up: as §1
The test system of the next assay is Pseudomonas aeruginosa. The experiment in a line: Antimicrobial activity against Pseudomonas aeruginosa by broth microdilution method. Summed up:
as §1

For the next assay, the system named is Escherichia coli. The experiment in a line: Antimicrobial activity against Escherichia coli by broth microdilution method. In outline:
as §1

`N#CC1=C(N)Oc2ccc(Sc3nc4ccccc4s3)cc2C1c1ccccc1` (stereo not given): the MIC (as a rule, the lowest concentration found to suppress growth) in the assay with Staphylococcus aureus was found to be 4 µg/mL (≈ 9.67 µM); in assay [1], 8 µg/mL (≈ 19.3 µM); with Pseudomonas aeruginosa, 32 µg/mL (≈ 77.4 µM); against Escherichia coli, 16 µg/mL (≈ 38.7 µM).
Take `N#CC1=C(N)Oc2ccc(Sc3nc4ccccc4s3)cc2C1c1cccs1` (stereo not given): the MIC against Staphylococcus aureus is 2 µg/mL (≈ 4.77 µM); in assay [1] it was 64 µg/mL (≈ 153 µM); with Pseudomonas aeruginosa, 32 µg/mL (≈ 76.3 µM); with Escherichia coli, 2 µg/mL (≈ 4.77 µM).
For the compound `N#CC1=C(N)Oc2ccc(Sc3nc4ccccc4s3)cc2C1c1ccc(Cl)cc1` (stereo not given), the MIC against Staphylococcus aureus turned out to be 4 µg/mL (≈ 8.93 µM); in assay [1], 32 µg/mL (≈ 71.4 µM); against Pseudomonas aeruginosa, 16 µg/mL (≈ 35.7 µM); with Escherichia coli, 32 µg/mL (≈ 71.4 µM).
As for `COc1ccc(C2C(C#N)=C(N)Oc3ccc(Sc4nc5ccccc5s4)cc32)cc1` (stereo not given), the MIC against Staphylococcus aureus is 8 µg/mL (≈ 18 µM); in assay [1] it was 16 µg/mL (≈ 36.1 µM); with Pseudomonas aeruginosa it was 2 µg/mL (≈ 4.51 µM); in the assay on Escherichia coli it was 32 µg/mL (≈ 72.1 µM).
In the case of `N#CC1=C(N)Oc2ccc(Sc3nc4ccccc4s3)cc2C1c1ccc2ccccc2c1` (stereo not given), the MIC against Staphylococcus aureus turned out to be 16 µg/mL (≈ 34.5 µM); in assay [1], 32 µg/mL (≈ 69 µM); with Pseudomonas aeruginosa it was 8 µg/mL (≈ 17.3 µM); against Escherichia coli, 16 µg/mL (≈ 34.5 µM).
For `N#CC1=C(N)Oc2ccc(Sc3nc4ccccc4s3)cc2C1c1ccc2c(c1)OCO2` (stereo not given), the MIC against Staphylococcus aureus came out at 8 µg/mL (≈ 17.5 µM); in assay [1], 4 µg/mL (≈ 8.74 µM); in the assay on Pseudomonas aeruginosa, 8 µg/mL (≈ 17.5 µM); with Escherichia coli, 1 µg/mL (≈ 2.19 µM).
For `N#CC1=C(N)Oc2ccc(Sc3nc4ccccc4s3)cc2C1c1c[nH]c2ccccc12` (stereo not given), the MIC against Staphylococcus aureus came to 2 µg/mL (≈ 4.42 µM); in assay [1], 32 µg/mL (≈ 70.7 µM); with Pseudomonas aeruginosa, 16 µg/mL (≈ 35.4 µM); in the assay on Escherichia coli, 0.5 µg/mL (≈ 1.1 µM).
The matching figures for `N#CC1=C(N)Oc2ccc(Sc3nc4ccccc4s3)cc2C1c1cc2ccccc2nc1Cl` (stereo not given): 16 µg/mL (≈ 32.1 µM), 64 µg/mL (≈ 128 µM), 16 µg/mL (≈ 32.1 µM) and 16 µg/mL (≈ 32.1 µM).
Regarding `CCOC(=O)C1=C(N)Oc2ccc(Sc3nc4ccccc4[nH]3)cc2C1c1cccs1` (stereo not given), the MIC (with Staphylococcus aureus; in assay [1]; against Pseudomonas aeruginosa; with Escherichia coli) was 125 µg/mL (≈ 278 µM) in each case.
With `CCOC(=O)C1=C(N)Oc2ccc(Sc3nc4cc(OC)ccc4[nH]3)cc2C1c1cccs1` (stereo not given), the MIC (in the assay on Staphylococcus aureus; in assay [1]; in the assay on Pseudomonas aeruginosa; with Escherichia coli) was 125 µg/mL (≈ 261 µM) each time.
With `COc1ccc2[nH]c(Sc3ccc4c(c3)C(c3cccs3)C(C#N)=C(N)O4)nc2c1` (stereo not given), the MIC in the assay on Staphylococcus aureus came to 250 µg/mL (≈ 578 µM); in assay [1] it was 250 µg/mL (≈ 578 µM); against Pseudomonas aeruginosa, 125 µg/mL (≈ 289 µM); in the assay with Escherichia coli it was 125 µg/mL (≈ 289 µM).
`CCOC(=O)C1=C(N)Oc2ccc(Sc3nc4cc(OC)ccc4[nH]3)cc2C1c1ccc2c(c1)OCO2` (stereo not given): the MIC (against Staphylococcus aureus; in assay [1]; against Pseudomonas aeruginosa; against Escherichia coli) was 125 µg/mL (≈ 242 µM) throughout.
Turning to `CCOC(=O)C1=C(N)Oc2ccc(Sc3nc4cc(OC)ccc4[nH]3)cc2C1c1ccc([N+](=O)[O-])cc1` (stereo not given), the MIC turned out to be 64 µg/mL (≈ 123 µM) against Staphylococcus aureus, 64 µg/mL (≈ 123 µM) in assay [1], 32 µg/mL (≈ 61.7 µM) in the assay on Pseudomonas aeruginosa and 64 µg/mL (≈ 123 µM) against Escherichia coli.
As to `CCOC(=O)C1=C(N)Oc2ccc(Sc3nc4ccccc4[nH]3)cc2C1c1ccc(Cl)cc1` (stereo not given), the MIC was 32 µg/mL (≈ 66.9 µM) against Staphylococcus aureus, 64 µg/mL (≈ 134 µM) in assay [1], 8 µg/mL (≈ 16.7 µM) in the assay on Pseudomonas aeruginosa and 64 µg/mL (≈ 134 µM) against Escherichia coli.
Turning to `N#CC1=C(N)Oc2ccc(Sc3nc4ccccc4[nH]3)cc2C1c1ccc(Cl)cc1` (stereo not given), the MIC (in the assay with Staphylococcus aureus; in assay [1]; in the assay with Pseudomonas aeruginosa; against Escherichia coli) was 16 µg/mL (≈ 37.1 µM) each time.
Turning to `CCOC(=O)C1=C(N)Oc2ccc(Sc3nc4ccccc4[nH]3)cc2C1c1ccc([N+](=O)[O-])cc1` (stereo not given), the MIC against Staphylococcus aureus is 16 µg/mL (≈ 32.8 µM); in assay [1] it was 32 µg/mL (≈ 65.5 µM); in the assay with Pseudomonas aeruginosa, 8 µg/mL (≈ 16.4 µM); against Escherichia coli, 16 µg/mL (≈ 32.8 µM).
`CCOC(=O)C1=C(N)Oc2ccc(Sc3nc4ccccc4[nH]3)cc2C1c1cccc([N+](=O)[O-])c1` (stereo not given): the MIC was determined as 64 µg/mL (≈ 131 µM) against Staphylococcus aureus, 64 µg/mL (≈ 131 µM) in assay [1], 32 µg/mL (≈ 65.5 µM) against Pseudomonas aeruginosa and 32 µg/mL (≈ 65.5 µM) in the assay on Escherichia coli.
Turning to `CCOC(=O)C1=C(N)Oc2ccc(Sc3nc4cc(OC)ccc4[nH]3)cc2C1c1cccc([N+](=O)[O-])c1` (stereo not given), the MIC (in the assay with Staphylococcus aureus; in assay [1]; in the assay on Pseudomonas aeruginosa; in the assay with Escherichia coli) was 125 µg/mL (≈ 241 µM) in each case.
Turning to `CCOC(=O)C1=C(N)Oc2ccc(Sc3nc4cc(OC)ccc4[nH]3)cc2C1c1ccc(Cl)cc1` (stereo not given), the MIC with Staphylococcus aureus was determined as 32 µg/mL (≈ 63 µM); in assay [1] it was 64 µg/mL (≈ 126 µM); against Pseudomonas aeruginosa it was 64 µg/mL (≈ 126 µM); in the assay with Escherichia coli, 64 µg/mL (≈ 126 µM).
In the case of `COc1ccc2[nH]c(Sc3ccc4c(c3)C(c3ccc([N+](=O)[O-])cc3)C(C#N)=C(N)O4)nc2c1` (stereo not given), the minimal inhibitory concentration (MIC) in the assay on Staphylococcus aureus came out at 16 µg/mL (≈ 33.9 µM); in assay [1] it was 16 µg/mL (≈ 33.9 µM); in the assay on Pseudomonas aeruginosa it was 8 µg/mL (≈ 17 µM); against Escherichia coli, 16 µg/mL (≈ 33.9 µM).
